Measured values taken from ChEMBL document CHEMBL1144871, “Synthesis of substituted 6-anilinouracils and their inhibition of DNA polymerase IIIC and Gram-positive bacterial growth” (J Med Chem, 2003).
≈ marks a conversion by molar mass, not a printed value.

Tests used:
Enterococcus faecalis [1] = test: Antibacterial activity against vancomycin-resistant strain of Enterococcus faecalis(VRE) was determined; assay type: functional
Method in brief: (§1)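 MIC by broth microdilution. Log-phase cultures in Luria broth, seeded at (3-7) × 10⁵ CFU/mL stocks. Compound from DMSO stock, 2-fold serial dilutions giving five concentrations from 20 to 1.25 µg/mL, final 1% DMSO, with untreated and DMSO controls. Duplicate assays, 37 °C for 16 to 24 h, growth read as OD 600 nm. MIC is the averaged lowest concentration preventing growth.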

Enterococcus faecium = test: Antibacterial activity against Enterococcus faecium was determined; assay type: functional, enterococcus fecium
Method in brief: (§2)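 Broth microdilution MIC. Log-phase cultures grown in Luria broth; wells seeded from stocks at (3-7) × 10⁵ CFU/mL. DMSO stocks diluted 2-fold to five concentrations, 20 to 1.25 µg/mL, plus untreated control; 1% DMSO final in all wells. Duplicate assays, 37 °C for 16 to 24 h, growth read as OD600. MIC taken as lowest concentration preventing growth, averaged.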

Escherichia coli = test: Antibacterial activity against Escherichia coli was determined; assay type: functional; method in brief: as §2
Enterococcus faecalis [2] = test: Antibacterial activity against Enterococcus faecalis was determined; assay type: functional; method in brief: as §1
Staphylococcus aureus [3] = test: Antibacterial activity against Staphylococcus aureus(smith) was determined; assay type: functional
Staphylococcus aureus [4] = test: Antibacterial activity against methicillin-resistant strain of Staphylococcus aureus(MRSA B42876) was determined; assay type: functional; method in brief: as §1
[5] = biological target: DNA polymerase III PolC-type (Bacillus subtilis (strain 168), UniProt P13267); test: Inhibitory activity against DNA polymerase IIIC from Bacillus subtilis was determined
Sequence of DNA polymerase III PolC-type (P13267 whole entry, the tested form may be a part): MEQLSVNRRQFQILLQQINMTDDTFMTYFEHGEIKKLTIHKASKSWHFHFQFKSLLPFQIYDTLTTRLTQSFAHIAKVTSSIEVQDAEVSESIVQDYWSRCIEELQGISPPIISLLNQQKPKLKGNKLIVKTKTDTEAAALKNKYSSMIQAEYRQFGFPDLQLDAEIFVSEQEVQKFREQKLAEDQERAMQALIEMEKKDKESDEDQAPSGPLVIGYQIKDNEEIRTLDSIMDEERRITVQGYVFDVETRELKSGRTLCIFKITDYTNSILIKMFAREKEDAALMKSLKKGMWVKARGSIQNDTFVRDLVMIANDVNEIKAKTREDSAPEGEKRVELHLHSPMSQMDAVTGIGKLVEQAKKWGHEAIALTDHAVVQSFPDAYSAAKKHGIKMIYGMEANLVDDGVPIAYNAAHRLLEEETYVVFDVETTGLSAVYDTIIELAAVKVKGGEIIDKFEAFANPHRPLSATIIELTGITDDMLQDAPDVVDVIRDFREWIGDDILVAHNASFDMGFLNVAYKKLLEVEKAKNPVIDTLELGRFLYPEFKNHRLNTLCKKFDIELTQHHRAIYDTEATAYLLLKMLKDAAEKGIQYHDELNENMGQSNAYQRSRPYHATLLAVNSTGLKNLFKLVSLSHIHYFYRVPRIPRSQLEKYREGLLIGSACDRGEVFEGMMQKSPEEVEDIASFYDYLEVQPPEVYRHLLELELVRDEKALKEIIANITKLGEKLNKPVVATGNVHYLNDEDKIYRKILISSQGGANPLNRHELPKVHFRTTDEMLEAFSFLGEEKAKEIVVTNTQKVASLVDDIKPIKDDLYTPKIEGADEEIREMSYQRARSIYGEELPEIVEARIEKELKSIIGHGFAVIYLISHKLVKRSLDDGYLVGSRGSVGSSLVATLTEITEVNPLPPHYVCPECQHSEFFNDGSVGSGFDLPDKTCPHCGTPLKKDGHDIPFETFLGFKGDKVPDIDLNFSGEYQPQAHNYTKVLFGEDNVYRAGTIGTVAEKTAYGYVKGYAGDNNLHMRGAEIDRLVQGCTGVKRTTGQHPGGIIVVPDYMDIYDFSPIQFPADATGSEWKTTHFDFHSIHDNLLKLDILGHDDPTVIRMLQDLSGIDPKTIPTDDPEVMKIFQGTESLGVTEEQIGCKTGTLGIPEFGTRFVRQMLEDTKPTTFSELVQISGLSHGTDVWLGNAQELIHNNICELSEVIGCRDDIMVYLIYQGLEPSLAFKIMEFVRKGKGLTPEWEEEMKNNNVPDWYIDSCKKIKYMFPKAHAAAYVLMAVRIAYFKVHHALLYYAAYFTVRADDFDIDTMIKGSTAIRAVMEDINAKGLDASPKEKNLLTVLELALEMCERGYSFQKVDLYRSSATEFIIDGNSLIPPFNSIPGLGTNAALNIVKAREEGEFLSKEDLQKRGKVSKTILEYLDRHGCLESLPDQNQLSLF
Method in brief: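 Homogeneous recombinant B. subtilis pol IIIC, 0.025-0.06 units, added to buffered Mg²⁺/DTT/glycerol mix with dATP, dCTP, dTTP, [³H]dTTP and activated calf thymus DNA, no dGTP ("truncated" assay). Compound serial dilutions in DMSO added before enzyme. 10 min at 30 °C, TCA-pyrophosphate stop, acid-precipitated DNA filtered and scintillation counted. Apparent Ki read directly; duplicates.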

Bacillus subtilis = test: Antibacterial activity against Bacillus subtilis was determined; assay type: functional
Staphylococcus aureus [6] = test: Antibacterial activity against Staphylococcus aureus was determined; assay type: functional

Structure (SMILES)	MIC (Enterococcus faecalis [1]) [µg/mL]	MIC (Enterococcus faecium) [µg/mL]	MIC (Escherichia coli) [µg/mL]	MIC (Enterococcus faecalis [2]) [µg/mL]	MIC (Staphylococcus aureus [3]) [µg/mL]	MIC (Staphylococcus aureus [4]) [µg/mL]	Ki [5] [nM]	MIC (Bacillus subtilis) [µg/mL]	MIC (Staphylococcus aureus [6]) [µg/mL]
CCc1cc(Nc2cc(=O)n(CCCCN3CCC(O)(c4ccc(Cl)c(C(F)(F)F)c4)CC3)c(=O)[nH]2)ccc1C	2.5 (≈ 4.32 µM)	2.5 (≈ 4.32 µM)	> 20	–	–	–	–	–	–
CCc1cc(Nc2cc(=O)n(CCCCN3CCN(C(=O)c4ccco4)CC3)c(=O)[nH]2)ccc1C	10 (≈ 20.9 µM)	10 (≈ 20.9 µM)	> 20	5 (≈ 10.4 µM)	5 (≈ 10.4 µM)	20 (≈ 41.7 µM)	–	–	–
CCc1cc(Nc2cc(=O)n(CCCCO)c(=O)[nH]2)ccc1C	2.5 (≈ 7.88 µM)	2.5 (≈ 7.88 µM)	> 20	–	–	–	63	–	–
COCCCCn1c(=O)cc(Nc2ccc(C)c(CSC#N)c2)[nH]c1=O	–	> 20	> 20	> 20	> 20	–	60	> 20	> 20
COCCCCn1c(=O)cc(Nc2ccc(C)c(Br)c2)[nH]c1=O	2.5 (≈ 6.54 µM)	5 (≈ 13.1 µM)	> 20	5 (≈ 13.1 µM)	2.5 (≈ 6.54 µM)	5 (≈ 13.1 µM)	129	2.5 (≈ 6.54 µM)	5 (≈ 13.1 µM)
COCCCCn1c(=O)cc(Nc2ccc(C)c(CS)c2)[nH]c1=O	–	> 20	> 20	> 20	> 20	–	180	> 20	> 20
CCc1cc(Nc2cc(=O)n(CCCCN3CCSCC3)c(=O)[nH]2)ccc1C	5 (≈ 12.4 µM)	5 (≈ 12.4 µM)	> 20	5 (≈ 12.4 µM)	–	20 (≈ 49.7 µM)	–	–	20 (≈ 49.7 µM)
C=Cc1cc(Nc2cc(=O)n(CCCCOC)c(=O)[nH]2)ccc1C	10 (≈ 30.4 µM)	5 (≈ 15.2 µM)	> 20	10 (≈ 30.4 µM)	5 (≈ 15.2 µM)	10 (≈ 30.4 µM)	560	< 1.25	5 (≈ 15.2 µM)
COCCCCn1c(=O)cc(Nc2ccc(C)c(CO)c2)[nH]c1=O	–	> 20	> 20	> 20	> 20	–	20000	> 20	> 20
COCCCCn1c(=O)cc(Nc2ccc(C)c(C(C)=O)c2)[nH]c1=O	–	> 20	> 20	> 20	> 20	–	3260	> 20	> 20
CCc1cc(Nc2cc(=O)n(CCCCN)c(=O)[nH]2)ccc1C.Cl	–	–	> 20	–	–	–	62	–	–
COCCCCn1c(=O)cc(Nc2ccc(C)c(C(C)Cl)c2)[nH]c1=O (stereo unspecified)	–	> 20	> 20	> 20	> 20	–	6470	> 20	> 20
CCc1cc(Nc2cc(=O)n(CCCCN3CCN(c4ccc(F)cc4)CC3)c(=O)[nH]2)ccc1C	5 (≈ 10.4 µM)	5 (≈ 10.4 µM)	> 20	10 (≈ 20.9 µM)	–	20 (≈ 41.7 µM)	–	–	10 (≈ 20.9 µM)
CCc1cc(Nc2cc(=O)n(CCCCN3CCNCC3)c(=O)[nH]2)ccc1C.Cl.Cl	–	> 20	> 20	> 20	> 20	–	30	20	> 20
CCOC(=O)CC1CN(CCCCn2c(=O)cc(Nc3ccc(C)c(CC)c3)[nH]c2=O)CCO1 (stereo unspecified)	–	10 (≈ 21.2 µM)	> 20	> 20	20 (≈ 42.3 µM)	20 (≈ 42.3 µM)	26	5 (≈ 10.6 µM)	20 (≈ 42.3 µM)
CCc1cc(Nc2cc(=O)n(CCCCN3CCOCC3)c(=O)[nH]2)ccc1C	–	–	> 20	–	–	–	–	–	–
COCCCCn1c(=O)cc(NCc2ccc(Cl)c(Cl)c2)[nH]c1=O	5 (≈ 13.4 µM)	5 (≈ 13.4 µM)	> 20	5 (≈ 13.4 µM)	5 (≈ 13.4 µM)	20 (≈ 53.7 µM)	80	3.75 (≈ 10.1 µM)	10 (≈ 26.9 µM)
CCc1cc(Nc2cc(=O)n(CCCCN3CCC(O)(c4ccc(Cl)cc4)CC3)c(=O)[nH]2)ccc1C	10 (≈ 19.6 µM)	5 (≈ 9.78 µM)	> 20	5 (≈ 9.78 µM)	5 (≈ 9.78 µM)	5 (≈ 9.78 µM)	–	–	–
CCc1cc(Nc2cc(=O)n(CCCCN3CCN(c4ncccn4)CC3)c(=O)[nH]2)ccc1C	5 (≈ 10.8 µM)	5 (≈ 10.8 µM)	> 20	5 (≈ 10.8 µM)	10 (≈ 21.6 µM)	10 (≈ 21.6 µM)	–	–	–
COCCCCn1c(=O)cc(Nc2ccc(C)c(Cl)c2)[nH]c1=O	5 (≈ 14.8 µM)	5 (≈ 14.8 µM)	> 20	5 (≈ 14.8 µM)	5 (≈ 14.8 µM)	> 20	42	< 1.25	10 (≈ 29.6 µM)
COCCCCn1c(=O)cc(Nc2ccc(C)c(CCl)c2)[nH]c1=O	–	> 20	> 20	> 20	20 (≈ 56.8 µM)	20 (≈ 56.8 µM)	40	5 (≈ 14.2 µM)	20 (≈ 56.8 µM)
CCc1cc(Nc2cc(=O)n(CCCCOC)c(=O)[nH]2)ccc1C	2.5 (≈ 7.54 µM)	–	> 20	–	–	–	88	–	–
COCCCCn1c(=O)cc(Nc2ccc(C)c(C(C)O)c2)[nH]c1=O (stereo unspecified)	–	> 20	> 20	> 20	> 20	–	2100	> 20	> 20
COCCCCn1c(=O)cc(Nc2ccc(C)c(CC#N)c2)[nH]c1=O	–	20 (≈ 58.4 µM)	> 20	> 20	20 (≈ 58.4 µM)	–	1020	20 (≈ 58.4 µM)	> 20
CCOC1CN(CCCCn2c(=O)cc(Nc3ccc(C)c(CC)c3)[nH]c2=O)CCO1 (stereo unspecified)	10 (≈ 23.2 µM)	20 (≈ 46.5 µM)	> 20	10 (≈ 23.2 µM)	20 (≈ 46.5 µM)	20 (≈ 46.5 µM)	43	2.5 (≈ 5.81 µM)	10 (≈ 23.2 µM)
CCc1cc(Nc2cc(=O)n(CCCCI)c(=O)[nH]2)ccc1C	–	> 20	> 20	> 20	> 20	–	140	> 20	> 20
O=C(O)c1cn(C2CC2)c2cc(N3CCNCC3)c(F)cc2c1=O [CIPROFLOXACIN]	20 (≈ 60.4 µM)	–	0.313 (≈ 0.945 µM)	–	–	–	–	–	–
CN[C@H](CC(C)C)C(=O)N[C@H]1C(=O)N[C@@H](CC(N)=O)C(=O)N[C@H]2C(=O)N[C@H]3C(=O)N[C@H](C(=O)N[C@H](C(=O)O)c4cc(O)cc(O)c4-c4cc3ccc4O)[C@H](O)c3ccc(c(Cl)c3)Oc3cc2cc(c3O[C@@H]2O[C@H](CO)[C@@H](O)[C@H](O)[C@H]2O[C@H]2C[C@](C)(N)[C@H](O)[C@H](C)O2)Oc2ccc(cc2Cl)[C@H]1O [VANCOMYCIN]	> 20	–	> 20	–	–	–	–	–	–
